CASP6 VEID inh – human caspase-6 inhibitors, primary screen, biochemical, VEID-R110 fluorescence, single point, set 2 | purified caspase-6, Z-VEID-R110 cleavage fluorescence | inhibition, % at 12.5 µM | 0.53% of 350,000 active;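 active means mean inhibition across replicates at least about 35%, with every replicate also reaching that limit, limit read from the data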
Target sequence (P55212 24-179 limits assumed): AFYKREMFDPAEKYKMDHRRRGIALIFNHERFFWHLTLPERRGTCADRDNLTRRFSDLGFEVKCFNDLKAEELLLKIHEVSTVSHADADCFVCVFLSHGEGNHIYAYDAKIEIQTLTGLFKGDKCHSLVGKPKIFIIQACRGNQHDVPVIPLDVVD
Target sequence (P55212 194-293 limits assumed): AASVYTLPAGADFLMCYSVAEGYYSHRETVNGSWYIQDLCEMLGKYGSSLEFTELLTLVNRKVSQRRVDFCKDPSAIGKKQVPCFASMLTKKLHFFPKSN
LMPTP block – LMPTP phosphatase inhibitors, primary screen, biochemical, fluorescence intensity, uHTS; recombinant LMPTP-A, OMFP fluorogenic substrate; inhibition, % at 20 µM; 0.22% of 360,000 active;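 active means compounds that cut the enzyme signal by at least half of the control window in the single-dose screen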
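test system = LMPTP-A | amount = 0.625 nM LMPTP-A final | reagent = fluorogenic phosphatase substrate OMFP at 400 µM final | incubation = 50 min at room temperature | benchmarks = no-enzyme low control, uninhibited high control | medium = Bis-Tris pH 6.0, DTT, detergent | signal = fluorescence intensity of OMFP turnover product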
Scp1 inh – Scp-1 phosphatase inhibitors, primary screen, biochemical, colorimetric, uHTS; inhibition, % at 20 µM; 0.88% of 340,000 active; Carboxy-terminal domain RNA polymerase II polypeptide A small phosphatase 1 (Homo …; Recombinant Scp1, phosphopeptide, malachite green phosphate absorbance;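 active means inhibition above about 50% at 20 µM, limit read from the data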
Target sequence (Q9GZU7 76-261 limits assumed): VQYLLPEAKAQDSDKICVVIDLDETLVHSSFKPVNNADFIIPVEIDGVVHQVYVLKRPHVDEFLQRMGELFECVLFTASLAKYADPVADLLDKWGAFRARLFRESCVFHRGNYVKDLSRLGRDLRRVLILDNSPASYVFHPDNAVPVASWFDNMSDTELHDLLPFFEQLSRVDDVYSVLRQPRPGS
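System: truncated SCP-1 phosphatase (76-261aa); medium: Tris acetate buffer pH 5.5 with MgCl2 and Tween-20; incubation: 45 min room-temperature reaction, 5 min colour, 30 min stabiliser; compound: single 20 µM dose, 1% DMSO; reagent: Phosphorylated 17-residue peptide substrate; read-out: % inhibition at 20 µM; technique: colorimetric free-phosphate detection, absorbance 630 nm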
SUMO1 PPI mod – modulators of SUMO1 protein-protein interactions, primary screen, biochemical, uHTS. Small ubiquitin-related modifier 1 (Homo sapiens), P63165. SUMO1 binding to a labelled peptide, TR-FRET, 1 h. inhibition, % at 20 µM. 0.33% of 360,000 active; in the data active means inhibition above about 37%
DNMT1 block – human DNMT1 methyltransferase inhibitors, primary screen, biochemical, molecular beacon, fluorescence, HinP1I cleavage, uHTS. DNA (cytosine-5)-methyltransferase 1 (Homo sapiens), P26358. inhibition (reported as % activation of signal), % at 10 µM. 0.83% of 360,000 active; in the data active means inhibition above about 50%
STEP inh – STEP phosphatase inhibitors, primary screen, biochemical, fluorescence intensity, uHTS | Tyrosine-protein phosphatase non-receptor type 5 (Homo sapiens), P54829 | inhibition, % at 20 µM | AID 588621, 2011 | 0.25% of 360,000 active | recombinant STEP, OMFP fluorogenic substrate;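 active means inhibition at 20 µM, scaled per plate between control wells, above about 37%, limit read from the data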
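Assay system: isolated STEP enzyme. Buffer or medium: pH 6.0 Bis-Tris with DTT and Tween 20. Also added: fluorogenic phosphatase substrate OMFP at 25 µM final. Dosing: 20 µM, 1% DMSO. Timing: 20 min reaction, room temperature, in the dark. Measured by: fluorescence intensity, excitation 480 nm, emission 540 nm. Evaluation: normalized % inhibition.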
Beacon interf DR – spectral interference with molecular beacon fluorescence, dose response, artefact control for DNMT1 inhibitor project, biochemical, fluorescent molecular beacon. shares compounds with DNMT1 block. AID 602382, 2012. IC50, µM. 200 tested, under 10 active. spectral interference counter-screen; call rule not given here
DNMT1 inh conf – DNMT1 methyltransferase inhibitor retest, confirmation, biochemical, molecular beacon, fluorescence, single concentration; shares compounds with DNMT1 block; DNMT1 molecular beacon HinP1I cleavage; inhibition, % at 10 µM; 8% of 2,300 active;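 active means average inhibition of at least 30% in the single-concentration confirmation test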
DNMT1 interf – counter-screen for DNMT1 inhibitors: spectral interference; shares compounds with DNMT1 block; DNMT1 molecular beacon spectral interference counterscreen, fluorescence 485/520; activation (fluorescence interference), % at 10 µM; 1% of 2,300 active;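 active means activation of at least 30% at 10 µM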;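 further: DNMT1 catalytic domain with a HinP1I cleavage step and a FAM/dabcyl DNA beacon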
Each line names hits and unclear results; the compound was inactive in the other large screens (follow-up assays come after a bar, where shown). Only some compounds are listed: those with a hit (about 1.7% of all), similar ones and a draw of the others.

CC1(NC(=O)CSc2nnc(-c3ccco3)n2Cc2ccccc2)CCS(=O)(=O)C1 (stereo not given)	none
CC(OC(=O)CCN=C1NS(=O)(=O)c2ccccc21)C(=O)c1ccccc1 (stereo not given)	DNMT1 block 72 | DNMT1 inh conf inactive | DNMT1 interf inactive
Cc1cc(Cl)ccc1NC(=O)CCN1C(=O)NC(C)(C)C1=O	none
Cc1ccc(S(=O)(=O)c2c(N)n(CCCO)c3nc4ccccc4nc23)cc1	SUMO1 PPI mod 45, DNMT1 block 70 (no result: CASP6 VEID inh) | DNMT1 inh conf inactive | DNMT1 interf inactive
CCC1(CC)C(=O)Nc2ccccc21	DNMT1 block 75 | DNMT1 inh conf inactive | DNMT1 interf inactive
CC(C)Nc1nc(NC(C)C)nc(Oc2ccc(OCc3ccccc3)nn2)n1	none (no result: CASP6 VEID inh)
Cc1cc2nc(-c3ccc(NC(=O)C(C)C)cc3)oc2cc1C	DNMT1 block 63 (no result: CASP6 VEID inh) | DNMT1 inh conf inactive | DNMT1 interf inactive
CCOC(=O)C1CCN(C(=O)c2ccc(OCC(=O)Nc3cccc(C(F)(F)F)c3)cc2)CC1	none
O=C(c1ccc(Cl)cc1)C1CCN(C(=O)c2ccccc2)CC1	DNMT1 block 89 | DNMT1 inh conf inactive | DNMT1 interf inactive
Cc1ccc(S(=O)(=O)N2CCC3(CC2)OCCN3S(=O)(=O)c2cccs2)cc1	none
CC(C)(C)c1ccc(-c2csc(NC(=O)CN3C(=O)NC4(CCCCC4)C3=O)n2)cc1	DNMT1 block 54 (no result: CASP6 VEID inh) | DNMT1 inh conf inactive | DNMT1 interf inactive
CCCCc1c(O)nc(SCC(=O)c2ccccc2)[nH]c1=O	none (no result: CASP6 VEID inh)
CCNc1c2c3c(cccc3n(C)c1=O)C(=O)c1ccccc1-2	none (no result: CASP6 VEID inh, LMPTP block, SUMO1 PPI mod, DNMT1 block, STEP inh)
CN(CC(=O)NC(=O)NC1CCCCC1)CC(=O)Nc1ccccc1C(F)(F)F	none (no result: Scp1 inh)
O=C(N/N=C/c1ccco1)c1cccc(NC(=O)c2ccccc2Cl)c1	none
Clc1ccccc1Nc1nc(NCc2ccccc2)nc2ccsc12	none (no result: Scp1 inh)
Cc1cc(NC(=O)c2cncc(Br)c2)ccc1NC(=O)c1cc2ccccc2o1	DNMT1 block 75 | DNMT1 inh conf inactive | DNMT1 interf inactive
Cc1ccc2nc(SCC(=O)Nc3ccc(C)c(Cl)c3)nc(=O)n2c1	none
Cc1ccc(/C=C2/C(=O)c3ccc(C(=O)O)cc3C2=O)o1	DNMT1 block 74 | DNMT1 inh conf inactive | DNMT1 interf inactive
C[C@H]1CN([C@@H](C)CO)S(=O)(=O)c2ccc(C#Cc3ccc(F)cc3)cc2O[C@H]1CN(C)C(=O)c1ccccn1	none (no result: LMPTP block, Scp1 inh, SUMO1 PPI mod, DNMT1 block, STEP inh)
O=C1NC(=S)N/C1=C/c1cccn1-c1ccc([N+](=O)[O-])cc1	DNMT1 block 55 | DNMT1 inh conf inactive | DNMT1 interf inactive
c1ccc(-c2nccc(-c3ccc(-n4cnc5ccccc54)cc3)n2)cc1	DNMT1 block 82 (no result: CASP6 VEID inh) | DNMT1 inh conf inactive | DNMT1 interf inactive
Cc1cc(/C=C2/C(=N)N3C(c4ccccc4)=CSC3=NC2=O)c(C)n1-c1ccc(Cl)cc1	none

Screens as filed in PubChem.
